From ChEMBL document CHEMBL1828528, “Acyclic nucleoside thiophosphonates as potent inhibitors of HIV and HBV replication” (Eur J Med Chem, 2011)
Calls of active or inactive are those of the source. No cut-off for these calls is given here.

Tests used:
[1] = test system: Human immunodeficiency virus 1; experiment: Antiviral activity against 100 TCID50 wild-type Human immunodeficiency virus 1 3B infected in CEM cells assessed as inhibition of syncytia formation after 4 days by microscopic analysis; type: functional, organism-based; conditions: CCRF-CEM, 96 h
Method in brief: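 Human CEM cells (~3 × 10^5 cells/cm3) infected with 100 CCID50/mL HIV-1 IIIB and seeded into wells holding compound dilutions. After 4 days at 37 °C, giant-cell (syncytium) formation was scored microscopically. EC50 is the concentration inhibiting syncytia formation by 50%.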

[2] = (§1) Cytotoxicity against human CEM cells; type: cell-based, CCRF-CEM; conditions: CCRF-CEM (CEM) cells
Method in brief: (§2)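 Mock-infected CEM cells cultured alongside the anti-HIV assay with compound dilutions for 4 days at 37 °C. CC50 is the concentration inhibiting CEM cell proliferation by 50%.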

[3] = Cytotoxicity against […]-activated human PBMC on day 7 by MTT assay; type: cell-based
Method in brief: (§3)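 Uninfected PHA-P-activated PBMC and H9 cells exposed to graded compound concentrations. Viability by MTT on day 7. CC50 from quadratic fit of % viability against concentration; triplicates.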

[4] = Cytotoxicity against […]-activated human H9 cells on day 7 by MTT assay; type: cell-based; method in brief: as §3
[5] = test system: Human immunodeficiency virus 1; experiment: Antiviral activity against HIV1 clade B isolate 2056 infected in human H9 cells assessed as inhibition of viral replication; type: functional, organism-based; conditions: Human immunodeficiency virus 1, clade B isolate 2056, H9
Method in brief: (§4)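 H9 cells infected with HIV-1 clinical isolates of clades A, B, C, D, A/E, F and G, in the presence of graded compound concentrations. EC50 is the concentration reducing viral replication by 50%.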

[6] = test system: Human immunodeficiency virus 1; experiment: Antiviral activity against HIV1 clade C isolate 4110 infected in human H9 cells assessed as inhibition of viral replication; type: functional, organism-based; conditions: Human immunodeficiency virus 1, clade C isolate 4110, H9; method in brief: as §4
Influenza B virus = experiment: Antiviral activity against influenza B virus; type: functional, organism-based
[7] = test system: Mammalian orthoreovirus 1; experiment: Antiviral activity against Reovirus 1 infected in african green monkey Vero cells assessed as inhibition of virus-induced cytopathic effect up to 200 uM measured on day 3 post infection by microscopic analysis; type: functional, organism-based
Method in brief: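 Confluent Vero cell monolayers inoculated with 100 CCID50 of virus. Compound added after 1–2 h adsorption, tested up to 200 μM. Microscopic CPE scoring on day 3 post infection versus untreated controls.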

HeLa = experiment: Cytotoxicity against human HeLa cells up to 200 uM; type: cell-based
Method in brief: (§5)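 Uninfected confluent Vero, CrFK, HEL or HeLa cultures incubated with serial compound dilutions (up to 200 μM) for the same period as the antiviral assays. Minimal toxic concentration is the lowest giving microscopically detectable alteration of cell morphology.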

[8] = Cytotoxicity against feline kidney CRFK cells up to 200 uM; type: cell-based, Felis catus; conditions: cat; method in brief: as §5
Human alphaherpesvirus 1 = experiment: Antiviral activity against TK-deficient and ACR-resistant Herpes simplex virus type 1 KOS infected in HEL cells assessed as inhibition of virus-induced cytopathic effect; type: functional, organism-based; conditions: Human alphaherpesvirus 1, KOS
Method in brief: (§6)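 Confluent HEL cell monolayers inoculated with 100 CCID50 of virus. Compounds added after a 1–2 h adsorption period. Virus-induced cytopathic effect scored microscopically at 3 days post infection as % of untreated controls. EC50 derived from graphical plots.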

Human alphaherpesvirus 2 = experiment: Antiviral activity against Herpes simplex virus type 2 G infected in HEL cells assessed as inhibition of virus-induced cytopathic effect; type: functional, organism-based; conditions: Human alphaherpesvirus 2, strain G; method in brief: as §6
[9] = Half life of the compound in complete culture medium by HPLC analysis; type: physicochemical
Method in brief: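 Compound diluted to 0.1 mM final in RPMI-1640 with 10% heat-inactivated FCS and incubated at 37 °C up to 24 h. Timed aliquots frozen at −80 °C, then analysed by reverse-phase HPLC with on-line filtration: C18 column, triethylammonium bicarbonate pH 7.5/acetonitrile gradient, detection at 260 nm. Half-life calculated.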

[10] = Stability of compound in presence of CEM-SS cell extract assessed as compound degradation after 24 hrs by HPLC analysis; type: physicochemical; conditions: human, read-out: Activity
Method in brief: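 Compound diluted to 0.1 mM final in one of two media and incubated at 37 °C: RPMI-1640 with 10% heat-inactivated FCS, or CEM-SS cell extract (soluble proteins 3 mg/mL in 10 mM Tris-HCl pH 7.4, 140 mM KCl). Aliquots were taken over time, frozen at −80 °C, then run on C18 reverse-phase HPLC with on-line filtration, TEAB/acetonitrile gradient and 260 nm detection. Degradation products were identified by co-injection.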

[11] = Cytotoxicity against human HuH7 cells; type: cell-based; conditions: Huh-7 cells
[12] = Cytotoxicity against human HepAD38 cells; type: cell-based
[13] = test system: Human immunodeficiency virus 1; experiment: Ratio EC50 for PMPA to compound for HIV1 clade B isolate 2101 infected in human H9 cells assessed as inhibition of viral replication; type: functional
[14] = test system: Human immunodeficiency virus 1; experiment: Ratio EC50 for PMPA to compound for HIV1 clade B isolate 2056 infected in human H9 cells assessed as inhibition of viral replication; type: functional
[15] = test system: Human immunodeficiency virus 1; experiment: Ratio EC50 for PMPA to compound for HIV1 clade C isolate 4110 infected in human H9 cells assessed as inhibition of viral replication; type: functional
[16] = test system: Human immunodeficiency virus 1; experiment: Ratio EC50 for PMPA to compound for HIV1 clade A/E isolate 2165 infected in human H9 cells assessed as inhibition of viral replication; type: functional
[17] = test system: Human immunodeficiency virus 1; experiment: Ratio EC50 for PMPA to compound for HIV1 clade G isolate 3187 infected in human H9 cells assessed as inhibition of viral replication; type: functional
CCRF-CEM = experiment: as §1; type: cell-based; conditions: ccrf-cem; method in brief: as §2
Hepatitis B virus = experiment: Antiviral activity against Hepatitis B virus infected in human HuH7 cells assessed as reduction in viral DNA level treated day 3 to day 8 post transfection by real time quantitative PCR analysis; type: functional, organism-based; conditions: Huh-7
[18] = test system: Human immunodeficiency virus 1; experiment: Ratio EC50 for PMEA to compound for HIV1 clade B isolate 2101 infected in human H9 cells assessed as inhibition of viral replication; type: functional
Method in brief: (§7)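 Ratio computed as EC50 of PMEA divided by EC50 of the test compound, both measured against the same clinical isolate in H9 cells.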

[19] = test system: Human immunodeficiency virus 1; experiment: Ratio EC50 for PMEA to compound for HIV1 clade B isolate 2056 infected in human H9 cells assessed as inhibition of viral replication; type: functional; method in brief: as §7
[20] = test system: Human immunodeficiency virus 1; experiment: Ratio EC50 for PMEA to compound for HIV1 clade B isolate 1722 infected in human H9 cells assessed as inhibition of viral replication; type: functional; method in brief: as §7
[21] = test system: Human immunodeficiency virus 1; experiment: Ratio EC50 for PMEA to compound for HIV1 clade C isolate 2914 infected in human H9 cells assessed as inhibition of viral replication; type: functional; method in brief: as §7
[22] = test system: Human immunodeficiency virus 1; experiment: Ratio EC50 for PMEA to compound for HIV1 clade C isolate 4110 infected in human H9 cells assessed as inhibition of viral replication; type: functional; method in brief: as §7
[23] = test system: Human immunodeficiency virus 1; experiment: Ratio EC50 for PMEA to compound for HIV1 clade D isolate 1649 infected in human H9 cells assessed as inhibition of viral replication; type: functional; method in brief: as §7
[24] = test system: Human immunodeficiency virus 1; experiment: Ratio EC50 for PMEA to compound for HIV1 clade F isolate 2338 infected in human H9 cells assessed as inhibition of viral replication; type: functional; method in brief: as §7
[25] = test system: Human immunodeficiency virus 1; experiment: Ratio EC50 for PMEA to compound for HIV1 clade G isolate 3187 infected in human H9 cells assessed as inhibition of viral replication; type: functional

SMILES	EC50 [1] [µM]	CC50 at 7 day [3] [µM]	CC50 at 7 day [4] [µM]	EC50 [5] [µM]	EC50 [6] [µM]	Activity (Influenza B virus)	inhibition [7]	Activity (HeLa)	Activity [8]	EC50 (Human alphaherpesvirus 1) [µM]	EC50 (Human alphaherpesvirus 2) [µM]	half-life [9] [h]	metabolised at 24 h [10] [%]	CC50 [11] [µM]	CC50 [12] [µM]	also measured
C[C@H](Cn1cnc2c(N)ncnc21)OCP(=O)([O-])[S-].[Na+].[Na+] (stereo partly specified)	14	> 100	> 100	0.45	0.54	inactive	inactive	Non-toxic	Non-toxic	80	48	> 24	< 1	> 150	> 150	CC50 [2]: > 250 µM; Ratio EC50 [13]: 0.51; Ratio EC50 [14]: 2.77; Ratio EC50 [15]: 1.54; Ratio EC50 [16]: 1.5; Ratio EC50 [17]: 1.25
Nc1ncnc2c1ncn2CCOCP(=O)([O-])[S-].[Na+].[Na+] (stereo unspecified)	16	> 30	> 30	3.41	0.45	inactive	inactive	Non-toxic	Non-toxic	24	24	> 24	< 1	> 150	> 150	CC50 (CCRF-CEM): 233 µM; EC50 (Hepatitis B virus): 4.5 µM; Ratio EC50 [18]: 7.16; Ratio EC50 [19]: 0.29; Ratio EC50 [20]: 0.66; Ratio EC50 [21]: 2.96; Ratio EC50 [22]: 6; Ratio EC50 [23]: 0.11; Ratio EC50 [24]: 0.86; Ratio EC50 [25]: 0.25
